ChEMBL document CHEMBL1629439, “High-throughput identification of antibacterials against methicillin-resistant Staphylococcus aureus (MRSA) and the transglycosylase” (Bioorg Med Chem, 2010)
Values after ≈ are worked out from the molar mass of the structure shown.

Tests used:
[1] = system: Stenotrophomonas maltophilia; assay: Antimicrobial activity against Stenotrophomonas maltophilia ATCC 13637 after 18 to 24 hrs by alamar blue assay; type: functional; conditions: Stenotrophomonas maltophilia, ATCC 13637; read-out: MIC
Method in brief: (§1)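 Broth microdilution per NCCLS in Mueller-Hinton broth, 8-point twofold dilutions, 384-well format. Exponential-phase cells at 5 × 10^5 cells/ml incubated with compound 18–24 h at 37 °C, then 20% Alamar blue added and fluorescence read. MIC90 taken as the lowest concentration preventing at least 90% bacterial growth.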

Escherichia coli = assay: Antimicrobial activity against Escherichia coli ATCC […] after 18 to 24 hrs by alamar blue assay; type: functional; conditions: Escherichia coli; read-out: MIC; method in brief: as §1
Serratia marcescens = assay: Antimicrobial activity against Serratia marcescens ATCC 14756 after 18 to 24 hrs by alamar blue assay; type: functional; conditions: Serratia marcescens, ATCC 14756; read-out: MIC; method in brief: as §1
Bacillus subtilis = assay: Antimicrobial activity against Bacillus subtilis ATCC 23857 after 18 to 24 hrs by alamar blue assay; type: functional; method in brief: as §1
[2] = system: Mycolicibacterium smegmatis; assay: Antimicrobial activity against Mycobacterium smegmatis BCRC 11565 after 18 to 24 hrs by alamar blue assay; type: functional; conditions: Mycolicibacterium smegmatis, BCRC 11565; read-out: MIC; method in brief: as §1
Staphylococcus aureus [3] = assay: Antimicrobial activity against methicillin-resistant Staphylococcus aureus ATCC 33592 after 18 to 24 hrs by alamar blue assay; type: functional; conditions: Staphylococcus aureus, ATCC 33592; read-out: MIC
Method in brief: (§2)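 Broth microdilution per NCCLS standard, Mueller-Hinton broth, 8-point twofold dilutions; exponentially growing cells at 5 10^5 cells/ml with compound, 18–24 h at 37 C; 20% Alamar blue added, fluorescence read; MIC90 taken as lowest concentration preventing at least 90% growth.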

Staphylococcus aureus [4] = assay: Antimicrobial activity against Staphylococcus aureus ATCC 29213 after 18 to 24 hrs by alamar blue assay
Staphylococcus aureus [5] = assay: Antimicrobial activity against oxacillin- and methicillin-resistant Staphylococcus aureus isolate Sa-OXA-R2 after 18 to 24 hrs by alamar blue assay; type: functional; method in brief: as §2
Pseudomonas aeruginosa = assay: Antimicrobial activity against Pseudomonas aeruginosa ATCC 25619 after 18 to 24 hrs by alamar blue assay; type: functional; conditions: Pseudomonas aeruginosa, ATCC 25619; read-out: MIC; method in brief: as §1
Staphylococcus aureus [6] = assay: Antimicrobial activity against methicillin-resistant Staphylococcus aureus isolate NTUH4722 after 18 to 24 hrs by alamar blue assay; type: functional; method in brief: as §2
Acinetobacter baumannii = assay: Antimicrobial activity against Acinetobacter baumannii ATCC 49139 after 18 to 24 hrs by alamar blue assay; type: functional; conditions: Acinetobacter baumannii, ATCC 49139; read-out: MIC; method in brief: as §1

Structure (SMILES) | MIC [1] [µg/mL] | MIC (Escherichia coli) [µg/mL] | MIC (Serratia marcescens) [µg/mL] | MIC (Bacillus subtilis) [µg/mL] | MIC [2] [µg/mL] | MIC (Staphylococcus aureus [3]) [µg/mL] | MIC (Staphylococcus aureus [4]) [µg/mL] | MIC (Staphylococcus aureus [5]) [µg/mL] | MIC (Pseudomonas aeruginosa) [µg/mL] | MIC (Staphylococcus aureus [6]) [µg/mL] | MIC (Acinetobacter baumannii) [µg/mL]
Cc1ccc(C)c(NS(=O)(=O)c2ccc3c(c2)NCC(C)C(=O)S3)c1 (configuration not stated) | > 256 | > 256 | > 256 | < 0.03 | > 64 | 16 (≈ 42.5 µM) | 2 (≈ 5.31 µM) | > 64 | > 256 | 32 (≈ 85 µM) | > 256
O=C(CCN1C(=O)c2cccc3cccc(c23)C1=O)N1CCN(C/C=C/c2ccccc2)CC1 | > 256 | > 256 | > 256 | 4 (≈ 8.82 µM) | 4 (≈ 8.82 µM) | 1 (≈ 2.2 µM) | 0.5 (≈ 1.1 µM) | 0.25 (≈ 0.551 µM) | > 256 | 4 (≈ 8.82 µM) | > 256
O=C1c2cc([N+](=O)[O-])cc3cc([N+](=O)[O-])cc(c23)C(=O)N1Nc1ccc(Cl)cc1 | > 256 | > 256 | > 256 | 4 (≈ 9.69 µM) | 4 (≈ 9.69 µM) | 2.5 (≈ 6.06 µM) | 2.5 (≈ 6.06 µM) | 2.5 (≈ 6.06 µM) | > 256 | 2.5 (≈ 6.06 µM) | > 256
CCCC(NC(=O)Cc1c(C)c2cc3c(-c4ccc(Cl)cc4)coc3c(C)c2oc1=O)C(=O)O (configuration not stated) | > 256 | > 256 | > 256 | > 64 | 1 (≈ 2.07 µM) | 2.5 (≈ 5.19 µM) | 1.25 (≈ 2.59 µM) | 1.25 (≈ 2.59 µM) | > 256 | 2.5 (≈ 5.19 µM) | > 256
O=C(Nc1nnc(-c2ccc(F)cc2)o1)c1cccc(Cl)c1 | > 256 | > 256 | > 256 | 0.5 (≈ 1.57 µM) | 0.5 (≈ 1.57 µM) | 0.5 (≈ 1.57 µM) | 1 (≈ 3.15 µM) | 4 (≈ 12.6 µM) | > 256 | 1 (≈ 3.15 µM) | > 256
O=C(Nc1cccc(Cl)c1)c1cc(Br)cc(Br)c1O | 16 (≈ 39.5 µM) | 8 (≈ 19.7 µM) | 16 (≈ 39.5 µM) | < 0.03 | 0.5 (≈ 1.23 µM) | 2 (≈ 4.93 µM) | 2 (≈ 4.93 µM) | 8 (≈ 19.7 µM) | 16 (≈ 39.5 µM) | 2 (≈ 4.93 µM) | 16 (≈ 39.5 µM)
Cc1c(CC(=O)N2CCC(C(=O)O)CC2)c(=O)oc2c(C)c3occ(-c4ccc(F)cc4)c3cc12 | > 256 | > 256 | > 256 | > 64 | 1 (≈ 2.09 µM) | 1.25 (≈ 2.62 µM) | 2.5 (≈ 5.24 µM) | 2.5 (≈ 5.24 µM) | > 256 | 2.5 (≈ 5.24 µM) | > 256
CNC(=O)c1ccsc1NC(=O)c1ccc([N+](=O)[O-])o1 | 32 (≈ 108 µM) | 256 (≈ 867 µM) | 32 (≈ 108 µM) | 0.06 (≈ 0.203 µM) | 0.5 (≈ 1.69 µM) | 0.5 (≈ 1.69 µM) | 2 (≈ 6.77 µM) | 0.5 (≈ 1.69 µM) | 128 (≈ 433 µM) | 0.5 (≈ 1.69 µM) | 12 (≈ 40.6 µM)
COC(=O)c1c(NC(=O)c2ccc([N+](=O)[O-])o2)sc2c1CC(C)(C)NC2(C)C | 32 (≈ 78.5 µM) | 256 (≈ 628 µM) | 32 (≈ 78.5 µM) | 0.06 (≈ 0.147 µM) | 0.5 (≈ 1.23 µM) | 2 (≈ 4.91 µM) | 2 (≈ 4.91 µM) | 2 (≈ 4.91 µM) | 128 (≈ 314 µM) | 4 (≈ 9.82 µM) | 12 (≈ 29.5 µM)
O=C(Nc1nnc(-c2ccccc2Cl)o1)c1nc2ccccc2s1 | > 256 | > 256 | > 256 | 0.5 (≈ 1.4 µM) | 0.5 (≈ 1.4 µM) | 2 (≈ 5.61 µM) | 2 (≈ 5.61 µM) | 32 (≈ 89.7 µM) | > 256 | 2 (≈ 5.61 µM) | > 256
CCOC(=O)c1c(NC(=O)c2ccc([N+](=O)[O-])o2)sc2c1CCN(C(C)=O)C2 | 32 (≈ 78.5 µM) | 256 (≈ 628 µM) | 32 (≈ 78.5 µM) | 0.06 (≈ 0.147 µM) | 0.5 (≈ 1.23 µM) | 4 (≈ 9.82 µM) | 1 (≈ 2.45 µM) | 1 (≈ 2.45 µM) | 128 (≈ 314 µM) | 1 (≈ 2.45 µM) | 12 (≈ 29.5 µM)
COc1ccccc1N1C(=O)c2cc([N+](=O)[O-])cc3cc([N+](=O)[O-])cc(c23)C1=O | > 256 | > 256 | > 256 | 4 (≈ 10.2 µM) | 4 (≈ 10.2 µM) | 2.5 (≈ 6.36 µM) | 1.25 (≈ 3.18 µM) | 0.3 (≈ 0.763 µM) | > 256 | 2.5 (≈ 6.36 µM) | > 256
